Measured values collected from several papers.
Each line is one published result; the experiments were not run side by side.
Target: LIM domain kinase 1 (LIMK1, Homo sapiens, UniProt P53667)

CCN(CC)CCNC(=O)c1c(C)[nH]c(/C=C2\C(=O)Nc3ccc(F)cc32)c1C — inhibition (enzyme activity; inhibitor; 0.3 µM): -9%
Cn1cnc(Br)c1C1=CN(c2ncnc3[nH]cnc23)CCS1 — inhibition (enzyme activity; inhibitor; radiometric; 50 nM): 15.2%
CC(C)(C)c1nc2c(s1)c1nc(N)ncc1c1ccc(NS(=O)(=O)c3c(F)cccc3F)c(F)c12 — remaining activity (enzyme activity; inhibitor; radiometric; 1 µM): 100%
O=C(O)[C@@H]1[C@@H](Cn2nnc3ccccc3c2=O)CC[C@H]1C(=O)c1ccc(OCCC2CCOCC2)cc1 — remaining binding (cell-free assay; competition with immobilised ligand; 1 µM): 100%
CCCS(=O)(=O)Nc1ccc(F)c(C(=O)c2c[nH]c3ncc(-c4ccc(Cl)cc4)cc23)c1F — inhibition (enzyme activity; inhibitor; 1 µM): < 10%
COc1cc(Cl)c(C(=O)N[C@@H](CN[C@H]2CC[C@@H](N)CC2)Cc2ccc(C#N)cc2)cc1-c1ccc(CN[C@H](C)c2ccc(C)cc2)o1 — remaining activity (enzyme activity; inhibitor; 1 µM): 100%
Cc1ccc(C(=O)Nc2ccc(CN3CCN(C)CC3)c(C(F)(F)F)c2)cc1C#Cc1cnc2cccnn12 — remaining activity (enzyme activity; inhibitor; 23.5 nM): 99%
O=C1Nc2ccc(Cl)cc2C1=Cc1cc(Cl)c(O)c(Cl)c1 — remaining signal (cell-free assay; 0.5 µM): 83.7%
CNC(=O)c1cc(Oc2ccc(NC(=O)Nc3ccc(Cl)c(C(F)(F)F)c3)cc2)ccn1 — inhibition (enzyme activity; inhibitor; 10 µM): 89%
CN1CCN(c2cnc3c(C4CCN(C(=O)c5ccc(OC(F)(F)F)cc5N)CC4)ncnc3c2)CC1 — remaining binding (cell-free assay; competition with immobilised ligand; 1 µM): 100%
Nc1ncnc2occ(-c3ccc(NC(=O)Nc4cc(C(F)(F)F)ccc4F)cc3)c12 — remaining signal (cell-free assay; inhibitor; 20 µM): 7.6%
O=C(Nc1cnn(-c2csc(C(=O)NC3COC3)c2)c1)Nc1ccccc1Cl — remaining activity (enzyme activity; inhibitor; 5 µM): 96.2%
CC(=O)c1c(NS(C)(=O)=O)c2cc(-c3ccc(Cl)cc3)c(-c3ccc(Cl)cc3Cl)nc2n(C)c1=O — remaining binding (cell-free assay; competition with immobilised ligand; 1 µM): 88%
CC(C)(O)[C@H]1CC[C@H](Nc2ccc3ncc(-c4cccc(C(F)(F)F)c4)n3n2)CC1 — remaining activity (enzyme activity; inhibitor; 1 µM): 76.3%
CNC(=O)c1ccc(Nc2ncc(C(F)(F)F)c(NCc3nccnc3N(C)S(C)(=O)=O)n2)cc1 — remaining binding (cell-free assay; competition with immobilised ligand; 0.1 µM): 100%
O=C1NC(=O)c2cc(Nc3ccc(F)cc3)c(Nc3ccc(F)cc3)cc21 — remaining signal (cell-free assay; 0.5 µM): 95.9%
CCCOc1ccc([C@@H]2[C@@H](C(=O)O)[C@H](c3ccc4c(c3)OCO4)CN2CC(=O)Nc2c(CC)cccc2CC)cc1 — remaining binding (cell-free assay; competition with immobilised ligand; 1 µM): 90%
O=C(Nc1cnn(-c2csc(C(=O)NC3COC3)c2)c1)Nc1c(F)cccc1Cl — remaining activity (enzyme activity; inhibitor; 5 µM): 104%
Cn1nc(C(F)(F)F)cc1-c1cnc(N2CCc3cc(S(=O)(=O)Nc4c(F)cc(Cl)cc4F)cc(N4CCCC4=O)c32)nc1 — remaining binding (cell-free assay; competition with immobilised ligand; 1 µM): 100%
Nc1nc(Nc2ccc(S(N)(=O)=O)cc2)nn1C(=O)c1c(F)cccc1F — remaining signal (cell-free assay; 0.5 µM): 16.6%
